Source: ChEMBL document CHEMBL1128602, “Potent in vitro and in vivo inhibitors of platelet aggregation based upon the Arg-Gly-Asp sequence of fibrinogen. (Aminobenzamidino)succinyl (ABAS) series of orally active fibrinogen receptor antagonists” (J Med Chem, 1995)
Each block holds one compound with its values, some of them ahead of it.

Key:
[1] = test system: Canis familiaris; experiment: Duration of action to obtain >20% ex vivo collagen induced platelet aggregation was reported, after 10 mg/kg (post-ig) into dogs; duration of time >6, <24; type: functional, Canis lupus familiaris
Outline: (§1)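 Ester prodrugs dosed orally by capsule to conscious beagle dogs (n = 2). Citrated cephalic-vein blood (2 mL) drawn before and at set times after dosing for 24 h or until back to baseline. PRP made by spinning at 260g for 6 min. Aggregation induced with equine tendon collagen (final 33 μg/mL) at 37 °C and followed for 3 min. Duration is the time with >20% inhibition versus predose control.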

[2] = test system: Canis familiaris; experiment: Duration of action to obtain >20% ex vivo collagen induced platelet aggregation was reported, after 5 mg/kg (post-ig) into dogs.; type: functional, Canis lupus familiaris; outline: as §1
[3] = test system: Canis familiaris; experiment: Duration of action to obtain >20% ex vivo collagen induced platelet aggregation was reported, after 10 mg/kg (post-ig) into dogs.; type: functional, Canis lupus familiaris; outline: as §1
[4] = Area under curve was determined by HPLC at a dosage of 2.27 mg/kg administered intravenously by bolus method in dog; type: ADME, organism-based, Canis lupus familiaris; parameters: dose 2.27 mg/kg, route intravenous; conditions: in vivo, iv
Outline: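 Female dogs (7–12 kg, n = 3), fasted 18 h. Aqueous saline solution injected into a radial vein (0.5 mL/kg) over 2–3 min. Femoral vein blood (3.5 mL) taken at 0.25, 0.5, 1, 2, 3, 5, 8, 13 and 24 h, put on ice, centrifuged, plasma held at –20 °C. Acid level in plasma measured by HPLC; AUC by trapezoidal method extrapolated to infinity and back to zero.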

[5] = test system: Canis familiaris; experiment: Duration of action to obtain >20% ex vivo collagen induced platelet aggregation was reported, after 20 mg/kg (post-ig) into dogs.; type: functional, Canis lupus familiaris; outline: as §1
[6] = test system: Canis familiaris; experiment: Duration of action to obtain >20% ex vivo collagen induced platelet aggregation was reported, after 20 mg/kg (post-ig) into dogs; duration of time >6, <24; type: functional, Canis lupus familiaris; outline: as §1
[7] = test system: Canis familiaris; experiment: Duration of action to obtain >20% ex vivo collagen induced platelet aggregation was reported, after […] 5 mg/kg orally (post-ig) into dogs.; type: functional, Canis lupus familiaris; conditions: route oral; outline: as §1
[8] = test system: Canis familiaris; experiment: Duration of action to obtain >20% ex vivo collagen induced platelet aggregation was reported, after 20 mg/kg (post-ig) into dogs; duration of time >3, <6; type: functional, Canis lupus familiaris; outline: as §1
[9] = test system: Canis familiaris; experiment: Duration of action to obtain >20% ex vivo collagen induced platelet aggregation was reported, after 20 mg/kg (post-ig) into dogs; Duration of time >6, < 24; type: functional, Canis lupus familiaris; outline: as §1
[10] = Area under curve of acid 2a was determined by HPLC at a dosage of 54.5 mg/kg administered intragastrically by gavage method in dog; type: ADME, organism-based; parameters: dose 54.5 mg/kg, route intragastric; conditions: in vivo, po
Outline: (§2)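 Six female dogs, 7–12 kg, three per group, fasted 18 h. Prodrug ester given intragastrically as aqueous solution (2 mL/kg) by gavage or in gelatin capsule. Blood (3.5 mL) drawn via femoral vein catheter at 0.5, 1, 1.5, 2, 3, 5, 8, 13, 24 and 48 h, kept on ice, centrifuged, plasma stored at –20 °C. Acid measured in plasma by HPLC; AUC by trapezoidal method, extrapolated to infinity and back to zero.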

[11] = test system: Canis familiaris; experiment: Area under curve of acid 2a was determined by HPLC at a dosage of 5.45 mg/kg administered intragastrically by capsule method in dog; type: ADME, organism-based, Canis lupus familiaris; parameters: dose 5.45 mg/kg, route intragastric; conditions: in vivo, po; outline: as §2
[12] = test system: Canis familiaris; experiment: Area under curve of acid 2a was determined by HPLC at a dosage of 5.45 mg/kg administered intragastrically by gavage method in dog; type: ADME, organism-based, Canis lupus familiaris; parameters: dose 5.45 mg/kg, route intragastric; conditions: in vivo, po; outline: as §2
[13] = test system: Canis familiaris; experiment: Area under curve of acid 2a was determined by HPLC at a dosage of 54.5 mg/kg administered intragastrically by capsule method in dog; type: ADME, organism-based, Canis lupus familiaris; parameters: dose 54.5 mg/kg, route intragastric; conditions: in vivo, po; outline: as §2

SMILES: CCOC(=O)CC(NC(=O)CCCCc1ccc(C(=N)N)cc1)c1ccccc1 (stereo not drawn)
Duration time [1]: >6 h

SMILES: CCOC(=O)CC(NC(=O)CCC(=O)Nc1ccc(C(=N)N)cc1)c1cccnc1 (stereo not drawn)
Duration time [2]: >6 h
Duration time [3]: >24 h

AUC [4]: 2490 ng·h/mL
SMILES: C#C[C@H](CC(=O)O)NC(=O)CCC(=O)Nc1ccc(C(=N)N)cc1

SMILES: C=CC(CC(=O)OCC)NC(=O)CCC(=O)Nc1ccc(C(=N)N)cc1 (stereo not drawn)
Duration time [5]: >24 h

SMILES: CCOC(=O)CC(C)NC(=O)CCC(=O)Nc1ccc(C(=N)N)cc1 (stereo not drawn)
Duration time [5]: >30 h

SMILES: CCOC(=O)CC(NC(=O)CCC(=O)Nc1ccc(C(=N)N)cc1)c1ccc(OCC)nc1 (stereo not drawn)
Duration time [2]: <6 h

SMILES: CCOC(=O)CC(C)NC(=O)CCCCc1ccc(C(=N)N)cc1 (stereo not drawn)
Duration time [6]: >6 h

SMILES: CCOC(=O)CC(NC(=O)CCC(=O)Nc1ccc(C(=N)N)cc1)c1cnc2ccccc2c1 (stereo not drawn)
Duration time [2]: <6 h

SMILES: CCOC(=O)CC(Cc1ccccc1)NC(=O)CCC(=O)Nc1ccc(C(=N)N)cc1 (stereo not drawn)
Duration time [6]: >6 h

SMILES: CCOC(=O)CC(NC(=O)CCC(=O)Nc1ccc(C(=N)N)cc1)c1ccc2c(c1)OCO2 (stereo not drawn)
Duration time [7]: >24 h

SMILES: CCOC(=O)CC(Cc1ccccc1)NC(=O)CCCCc1ccc(C(=N)N)cc1 (stereo not drawn)
Duration time [8]: >3 h

SMILES: CCOC(=O)CC(NC(=O)CCC(=O)Nc1ccc(C(=N)N)cc1)c1ccccc1 (stereo not drawn)
Duration time [9]: >6 h

AUC [10]: 31700 ng·h/mL
AUC [11]: 2660 ng·h/mL
AUC [12]: 2730 ng·h/mL
AUC [13]: 31200 ng·h/mL
SMILES: C#C[C@H](CC(=O)OCC)NC(=O)CCC(=O)Nc1ccc(C(=N)N)cc1 [XEMILOFIBAN]
Duration time [3]: >24 h
